Data taken from ChEMBL document CHEMBL3865820, “Bioactive Dibenzo-α-pyrone Derivatives from the Endophytic Fungus Rhizopycnis vagum Nitaf22” (J Nat Prod, 2016).
≈ marks a conversion by molar mass, not a printed value.

Tests used:
[1] = system: Xanthomonas euvesicatoria; experiment: Antibacterial activity against Xanthomonas vesicatoria ATCC 11633 by broth dilution colorimetric assay; assay type: functional
How it was run: (§1)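 Modified broth dilution colorimetric assay in 96-well plates, run against a plant- and human-pathogen panel. Both MIC and median inhibitory concentration (IC50) were determined. Streptomycin sulfate served as the positive control.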

[2] = system: Bacillus subtilis; experiment: Antibacterial activity against Bacillus subtilis ATCC 11562 by broth dilution colorimetric assay; assay type: functional; how it was run: as §1
[3] = Cytotoxicity against human Capan2 cells by MTT assay; assay type: functional, cell-based; conditions: Capan-2
How it was run: (§2)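 Microculture tetrazolium (MTT) assay on a panel of human carcinoma cell lines: colon HCT-116, hepatocellular HepG2, gastric BGC-823, NSCLC NCI-H1650, ovarian A2780, melanoma A375, lung adenocarcinoma A549, breast MCF-7 and pancreatic Capan2. IC50 values are reported in μM.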

[4] = Cytotoxicity against human A375 cells by MTT assay; assay type: functional, cell-based; conditions: A-375; how it was run: as §2
[5] = system: Agrobacterium tumefaciens; experiment: Antibacterial activity against Agrobacterium tumefaciens ATCC 11158 by broth dilution colorimetric assay; assay type: functional; how it was run: as §1
[6] = system: Pseudomonas amygdali pv. lachrymans; experiment: Antibacterial activity against Pseudomonas lachrymans ATCC 11921 by broth dilution colorimetric assay; assay type: functional; how it was run: as §1
[7] = Cytotoxicity against human MCF7 cells by MTT assay; assay type: functional, cell-based; how it was run: as §2
[8] = system: Staphylococcus haemolyticus; experiment: Antibacterial activity against Staphylococcus haemolyticus ATCC 29970 by broth dilution colorimetric assay; assay type: functional; how it was run: as §1
[9] = Cytotoxicity against human A549 cells by MTT assay; assay type: functional, cell-based; how it was run: as §2
[10] = Antibacterial activity against Ralstonia solanacearum ATCC 11696 by broth dilution colorimetric assay; assay type: functional, Ralstonia solanacearum K60-1
How it was run: (§3)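 Modified broth dilution colorimetric assay in 96-well plates, reporting both minimum inhibitory concentration (MIC) and median inhibitory concentration (IC50). Streptomycin sulfate served as positive control.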

[11] = Cytotoxicity against human HCT116 cells by MTT assay; assay type: functional, cell-based; conditions: HCT-116; how it was run: as §2
[12] = system: Pyricularia oryzae; experiment: Antifungal activity against Magnaporthe oryzae assessed as inhibition of spore germination after 8 hrs by microscopic analysis; assay type: functional
How it was run: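 Spores taken from 7-day-old M. oryzae cultures (2 × 10^6 spores per mL). Compound in 10% aqueous ethanol was mixed 1:1 with the spore suspension on a concave slide and kept in a dark moist chamber at 25 °C for 8 h. Germination was counted by microscope. Inhibition % = [(Gc − Gt)/Gc] × 100 against 10% ethanol control, with triplicates. IC50 was obtained by linear regression; carbendazim served as positive control.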

[13] = Cytotoxicity against human NCI-H1650 cells by MTT assay; assay type: functional, cell-based; how it was run: as §2
[14] = Cytotoxicity against human BGC823 cells by MTT assay; assay type: functional, cell-based; conditions: BGC-823; how it was run: as §2
[15] = Cytotoxicity against human A2780 cells by MTT assay; assay type: functional, cell-based; how it was run: as §2
[16] = Cytotoxicity against human HepG2 cells by MTT assay; assay type: functional, cell-based; how it was run: as §2
[17] = system: Bacillus subtilis; experiment: Antibacterial activity against Bacillus subtilis ATCC 11562 after 24 hrs by MTT based broth dilution colorimetric assay; assay type: functional; conditions: ATCC 11562, 24 h
[18] = system: Pseudomonas amygdali pv. lachrymans; experiment: Antibacterial activity against Pseudomonas lachrymans ATCC 11921 after 24 hrs by MTT based broth dilution colorimetric assay; assay type: functional; conditions: ATCC 11921, 24 h; how it was run: as §3
[19] = system: Agrobacterium tumefaciens; experiment: Antibacterial activity against Agrobacterium tumefaciens ATCC 11158 after 24 hrs by MTT based broth dilution colorimetric assay; assay type: functional; conditions: ATCC 11158, 24 h
[20] = system: Xanthomonas euvesicatoria; experiment: Antibacterial activity against Xanthomonas vesicatoria ATCC 11633 after 24 hrs by MTT based broth dilution colorimetric assay; assay type: functional; conditions: ATCC 11633, 24 h; how it was run: as §3

Row | Compound | MIC [1] | IC50 [2] | MIC [2] | IC50 [3] | IC50 [4] | IC50 [5] | MIC [5] | IC50 [6] | MIC [6] | IC50 [7] | MIC [8] | IC50 [9] | MIC [10] | IC50 [11] | IC50 [12] | IC50 [1] | IC50 [10] | other results
1 | COc1cc(O)c2c(=O)oc3c(c2c1)[C@@](C)(O)C[C@@H](OC)[C@@]31C[C@@H](O)C(=O)O1 | > 200 µg/mL | 45.5 µg/mL (≈ 116 µM) | 75 µg/mL (≈ 191 µM) | > 50 µM | > 50 µM | 56.7 µg/mL (≈ 145 µM) | 100 µg/mL (≈ 255 µM) | 44.7 µg/mL (≈ 114 µM) | 100 µg/mL (≈ 255 µM) | > 50 µM | > 200 µg/mL | > 50 µM | > 200 µg/mL | > 50 µM | > 200 µg/mL |  |  | 
2 | COC1=C[C@](C)(O)c2c(oc(=O)c3c(O)cc(OC)cc23)C1=O | > 200 µg/mL |  | > 200 µg/mL | > 50 µM | > 50 µM |  | > 200 µg/mL |  | > 200 µg/mL | > 50 µM | > 200 µg/mL | > 50 µM | > 200 µg/mL | > 50 µM | 82.1 µg/mL (≈ 258 µM) |  |  | 
3 | COc1cc(O)c2c(=O)oc3c(c2c1)[C@@](C)(O)C[C@H](OC)[C@@]31C[C@@H](O)C(=O)O1 | > 200 µg/mL |  | > 200 µg/mL |  |  |  | > 200 µg/mL |  | > 200 µg/mL |  | > 200 µg/mL |  | > 200 µg/mL |  |  |  |  | 
4 | COc1cc(O)c2c(=O)oc3c(c2c1)[C@@](C)(O)C(Cl)=C(O)C3=O | 100 µg/mL (≈ 295 µM) | 44.6 µg/mL (≈ 132 µM) | 100 µg/mL (≈ 295 µM) | > 50 µM | > 50 µM | 47.3 µg/mL (≈ 140 µM) | 100 µg/mL (≈ 295 µM) | 4.3 µg/mL (≈ 12.7 µM) | 25 µg/mL (≈ 73.8 µM) | > 50 µM | 25 µg/mL (≈ 73.8 µM) | 25.5 µM | 50 µg/mL (≈ 148 µM) | 37.3 µM |  | 52.5 µg/mL (≈ 155 µM) | 36.5 µg/mL (≈ 108 µM) | IC50 [8]: 7 µg/mL (≈ 20.7 µM)
5 | COc1cc(O)c2c(=O)oc3c(O)c(OC)c(Cl)c(C)c3c2c1 | 50 µg/mL (≈ 148 µM) | 22.4 µg/mL (≈ 66.5 µM) | 50 µg/mL (≈ 148 µM) |  |  | 15 µg/mL (≈ 44.5 µM) | 50 µg/mL (≈ 148 µM) | 16.4 µg/mL (≈ 48.7 µM) | 50 µg/mL (≈ 148 µM) |  | 50 µg/mL (≈ 148 µM) |  | 50 µg/mL (≈ 148 µM) | > 10 µM | > 200 µg/mL | 15.9 µg/mL (≈ 47.2 µM) | 24.2 µg/mL (≈ 71.9 µM) | IC50 [13]: > 10 µM; IC50 [8]: 26.7 µg/mL (≈ 79.3 µM); IC50 [14]: > 10 µM; IC50 [15]: > 10 µM; IC50 [16]: > 10 µM
6 | COc1cc(O)c2c(=O)oc3cc(O)c(Cl)c(C)c3c2c1 |  |  |  | > 50 µM | > 50 µM |  |  |  |  | > 50 µM |  | > 50 µM |  | > 50 µM |  |  |  | IC50 [17]: 16.7 to 34.3 µg/mL (≈ 54.5 to 112 µM); IC50 [18]: 16.7 to 34.3 µg/mL (≈ 54.5 to 112 µM); IC50 [19]: 16.7 to 34.3 µg/mL (≈ 54.5 to 112 µM); IC50 [20]: 16.7 to 34.3 µg/mL (≈ 54.5 to 112 µM)
7 | Cc1c(Cl)c(O)cc2oc(=O)c3c(O)cc(O)cc3c12 | 75 µg/mL (≈ 256 µM) | 18.6 µg/mL (≈ 63.6 µM) | 50 µg/mL (≈ 171 µM) |  |  | 16.3 µg/mL (≈ 55.7 µM) | 50 µg/mL (≈ 171 µM) |  | > 200 µg/mL |  | > 200 µg/mL |  | 50 µg/mL (≈ 171 µM) | > 10 µM | 9.9 µg/mL (≈ 33.8 µM) | 22.7 µg/mL (≈ 77.6 µM) | 12.4 µg/mL (≈ 42.4 µM) | IC50 [13]: > 10 µM; IC50 [14]: > 10 µM; IC50 [15]: > 10 µM; IC50 [16]: > 10 µM
